Results collected from several papers.
Protocols differ between the studies behind these lines.
Organism: Plasmodium falciparum
Observed: parasite growth

| SMILES | assay | test system | setting | IC50 |
| --- | --- | --- | --- | --- |
| Cc1cccc(C(=O)O)c1NC(=O)c1ccc(-c2ccccc2)cc1 | resazurin | NF54 | 48 h, gametocyte | 1140 nM |
| C/C=C/C=C/C=C/c1c(O)cc(CC=C(C)C)c(O)c1C=O | – | W2 | 72 h, drug-resistant strain, blood stage | 1.1 µg/mL |
| Clc1ccc2c(nc(N3CCNCC3)n2Cc2ccccc2)c1Cl | – | NF54 | blood stage | 55 nM |
| COc1cc(NC(C)CCCNCOC(=O)NCCCC(C)Nc2cc(OC)cc3cccnc23)c2ncccc2c1.Cl.Cl (stereo not drawn) | – | W2 | drug-resistant strain, blood stage | 2.7 µg/mL |
| C#CCCCCCCCCC=CCC(O)CC(O)CO (stereo not drawn) | – | D6 | blood stage | > 47.6 µg/mL |
| CCN(CC)CCCC(C)Nc1ccnc2cc(Cl)ccc12 (stereo not drawn) | – | NF54 | blood stage | 8 nM |
| COc1cccc2c(-c3ccc4c(c3O)[C@@H](C)N[C@H](C)C4)c(C)cc(OC)c12 | SYBR Green | NF54 | blood stage | 1330 nM |
| C[C@H]1[C@@H](O)O[C@@H]2O[C@@]3(C)CC[C@H]4[C@H](C)CC[C@@H]1[C@@]24OO3 | – | 3D7 | 24 h, blood stage | 25.2 nM |
| CCN(CC)CCCC(C)Nc1ccnc2cc(Cl)ccc12 (stereo not drawn) | – | D6 | blood stage | 10 nM |
| Cc1ccc(C(=O)Nc2ccc(S(=O)(=O)O)c3cc(S(=O)(=O)O)cc(S(=O)(=O)O)c23)cc1NC(=O)c1cccc(NC(=O)Nc2cccc(C(=O)Nc3cc(C(=O)Nc4ccc(S(=O)(=O)O)c5cc(S(=O)(=O)O)cc(S(=O)(=O)O)c45)ccc3C)c2)c1 | SYBR Green | – | blood stage | > 100000 nM |
| C[C@@H]1CC[C@H]2[C@@H](C)C(=O)O[C@@H]3O[C@@]4(C)CC[C@@H]1[C@]32OO4 | – | D6 | blood stage | 0.0085 µg/mL |
| Clc1ccc2c(c1)nc(NCc1ccccn1)n2Cc1ccccc1 | – | NF54 | blood stage | > 10000 nM |
| O=C(Nc1ccnc(C(F)(F)F)c1)Nc1cccc2c1OC(F)(F)O2 | – | NF54 | blood stage | 700 nM |
| N=C(N)c1ccc(OCCCCCOc2ccc(C(=N)N)cc2)cc1 | SYBR Green | – | blood stage | 5.6 nM |
| CC[C@@H](C)[C@H]1O[C@@H](c2c(O)c(-c3ccccc3)cn(O)c2=O)[C@H](C)C[C@@H]1C | – | D6 | 72 h, blood stage | 0.33 µg/mL |
| N=C(N)NCCCCC(=O)Nc1cc(C(F)(F)F)cc(NC(=O)c2cc(C(=O)Nc3cc(C(F)(F)F)cc(NC(=O)CCCCNC(=N)N)c3O[C@@H]3CCNC3)ncn2)c1O[C@@H]1CCNC1 | SYBR Green | – | blood stage | 670 nM |
| O=C(Nc1c(F)cccc1C(=O)O)c1ccc(-c2ccccc2)cc1 | – | NF54 | 48 h, blood stage | > 10000 nM |
| FC(F)(F)c1ccc2c(c1)nc(N1CCNCC1)n2Cc1ccccc1 | – | NF54 | blood stage | 310 nM |
| CCN(CC)CCCC(C)Nc1ccnc2cc(Cl)ccc12 (stereo not drawn) | – | D6 | 72 h, blood stage | 0.01 µg/mL |
| O=C(O)c1ccc(-n2nc(-c3ccccc3O)nc2-c2ccccc2O)cc1 | SYBR Green | – | blood stage | 47700 nM |
| CCN(CC)CCCC(C)Nc1ccnc2cc(Cl)ccc12 (stereo not drawn) | – | 3D7 | 96 h, blood stage | 3 nM |
| CN1CCC(NCc2cccc(-c3ccc(S(=O)(=O)NCc4ccccc4)cc3)c2)CC1 | SYBR Green | – | blood stage | 593 nM |
| C[C@@H]1CN(c2nc3cc(Cl)ccc3n2Cc2ccccc2)C[C@H](C)N1 | – | NF54 | blood stage | 216 nM |
| O=C(Nc1cc(F)ccc1C(=O)O)c1ccc(-c2ccccc2)cc1 | resazurin | NF54 | 48 h, gametocyte | 105 nM |
